Test results reported in ChEMBL document CHEMBL3414528, “Novel naftopidil-related derivatives and their biological effects as alpha1-adrenoceptors antagonists and antiproliferative agents” (Eur J Med Chem, 2015).
Active and inactive are the calls of the source. The calls are words filed in the database; no cut-off is given here.

Columns and labels:
PC-3 [1] = test: Induction of apoptosis in human PC3 cells assessed as late apoptotic cells at 10 uM after 24 hrs by annexin V/propidium iodide staining-based flow cytometry (reference value: 2.1%); type: functional
In short: (§1)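 Phosphatidylserine exposure in PC-3 cells after 24 h at 0, 5, 10, 20 or 30 μM, by Alexa Fluor 488 annexin V/PI double staining and flow cytometry; early apoptotic = AV+/PI−, late apoptotic or dead = AV+/PI+.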

[2] = Cell cycle arrest in human PC3 cells assessed as accumulation at S phase at 10 uM after 24 hrs by propidium iodide staining-based flow cytometry (reference value: 27.26%); type: functional; conditions: PC-3
In short: (§2)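 PC-3 cells given compound at 5, 10, 15, 20 or 30 μM, or 0.1% DMSO vehicle, for 24 h; stained with propidium iodide and analysed by flow cytometry for G0/G1, S and G2/M fractions.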

[3] = molecular target: T1, Alpha-1B adrenergic receptor (Rattus norvegicus, UniProt P15823); test: Antagonist activity at Sprague-Dawley rat spleen adrenergic alpha-1B receptor after 20 mins; conditions: read-out: pA2 (converted)
T1 sequence (P15823 whole entry): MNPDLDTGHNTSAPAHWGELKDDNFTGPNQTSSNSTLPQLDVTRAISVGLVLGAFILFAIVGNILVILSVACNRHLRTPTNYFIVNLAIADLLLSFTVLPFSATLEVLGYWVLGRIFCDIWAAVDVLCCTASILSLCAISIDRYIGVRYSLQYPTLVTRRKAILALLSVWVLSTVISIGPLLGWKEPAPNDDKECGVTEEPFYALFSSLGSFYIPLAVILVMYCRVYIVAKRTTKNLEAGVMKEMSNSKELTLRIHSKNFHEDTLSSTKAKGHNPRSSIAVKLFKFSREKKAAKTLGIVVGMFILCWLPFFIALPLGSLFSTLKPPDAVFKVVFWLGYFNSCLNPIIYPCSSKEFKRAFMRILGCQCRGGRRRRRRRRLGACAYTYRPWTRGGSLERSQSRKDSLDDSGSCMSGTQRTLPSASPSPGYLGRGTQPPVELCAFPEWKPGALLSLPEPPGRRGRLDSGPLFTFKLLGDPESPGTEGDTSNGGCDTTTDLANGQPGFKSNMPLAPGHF
In short: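 Isolated rat tissues (prostatic vas deferens, spleen, thoracic aorta) contracted with cumulative norepinephrine; concentration-response curves recorded in presence of increasing antagonist concentrations, antagonism read as rightward curve shift. Mean ± SEM of five to eight separate experiments.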

[4] = Cell cycle arrest in human PC3 cells assessed as accumulation at S phase at 30 uM after 24 hrs by propidium iodide staining-based flow cytometry (reference value: 27.26%); type: functional; conditions: PC-3; in short: as §2
[5] = Induction of apoptosis in human PC3 cells assessed as upregulation of Bax expression after 24 hrs by Western blotting analysis; type: functional, cell-based; conditions: PC-3
In short: (§3)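 PC-3 cells exposed for 24 h to 0, 1, 5, 10, 20 or 30 μM; Bax, Bcl-2 and activated caspase-3 measured by Western blot, reported as Bax/Bcl-2 value.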

[6] = Cell cycle arrest in human PC3 cells assessed as accumulation at G0/G1 phase at 15 uM after 24 hrs by propidium iodide staining-based flow cytometry (reference value: 39.20%); type: functional; conditions: PC-3; in short: as §2
[7] = Cell cycle arrest in human PC3 cells assessed as accumulation at S phase at 15 uM after 24 hrs by propidium iodide staining-based flow cytometry (reference value: 27.26%); type: functional; conditions: PC-3; in short: as §2
PC-3 [8] = test: Induction of apoptosis in human PC3 cells assessed as early apoptotic cells at 20 uM after 24 hrs by annexin V/propidium iodide staining-based flow cytometry (reference value: 5.7%); type: functional; in short: as §1
PC-3 [9] = test: Antiproliferative activity against human PC3 cells assessed as reduction in cell viability at 1.5 to 100 uM by WST-8 assay in presence of 50 uM of norepinephrine; type: functional, cell-based
In short: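 PC-3 cells treated with compound at 100, 75, 50, 25, 12.5, 6.25, 3.0 and 1.5 μM alone or together with norepinephrine (20 or 50 μM); viability by WST-8. Mean ± SEM, two-way ANOVA with post-hoc tests.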

PC-3 [10] = test: Induction of apoptosis in human PC3 cells assessed as late apoptotic cells at 30 uM after 24 hrs by annexin V/propidium iodide staining-based flow cytometry (reference value: 2.1%); type: functional; in short: as §1
[11] = Cell cycle arrest in human PC3 cells assessed as accumulation at G2/M phase at 20 uM after 24 hrs by propidium iodide staining-based flow cytometry (reference value: 33.04%); type: functional; conditions: PC-3; in short: as §2
[12] = Induction of apoptosis in human PC3 cells assessed as upregulation of caspase3 level after 24 hrs by Western blotting analysis; type: functional, cell-based; conditions: PC-3; in short: as §3
[13] = Cytotoxicity against human PC3 cells after 48 hrs by WST-8 assay; type: functional, cell-based; conditions: PC-3, 48 h
Rattus norvegicus [14] = species on record: Rattus norvegicus; test: Selectivity ratio for Sprague-Dawley rat prostatic vas deferens adrenergic alpha-1A receptor to Sprague-Dawley rat spleen adrenergic alpha-1B receptor
PC-3 [15] = test: Induction of apoptosis in human PC3 cells assessed as total apoptotic cells at 10 uM after 24 hrs by annexin V/propidium iodide staining-based flow cytometry; type: functional; in short: as §1
PC-3 [16] = test: Induction of apoptosis in human PC3 cells assessed as late apoptotic cells at 5 uM after 24 hrs by annexin V/propidium iodide staining-based flow cytometry (reference value: 2.1%); type: functional; in short: as §1
[17] = Induction of apoptosis in human PC3 cells assessed as upregulation of Bcl2 expression after 24 hrs by Western blotting analysis; type: functional, cell-based; conditions: PC-3, in the assay text read “upregulation of Bax/Bcl2 ratio” for “upregulation of Bcl2 expression”; in short: as §3
PC-3 [18] = test: Induction of apoptosis in human PC3 cells assessed as early apoptotic cells at 5 uM after 24 hrs by annexin V/propidium iodide staining-based flow cytometry (reference value: 5.7%); type: functional; in short: as §1
Rattus norvegicus [19] = species on record: Rattus norvegicus; test: Selectivity ratio for Sprague-Dawley rat thoracic aorta adrenergic alpha-1D receptor to Sprague-Dawley rat prostatic vas deferens adrenergic alpha-1A receptor
[20] = Cell cycle arrest in human PC3 cells assessed as accumulation at G0/G1 phase at 10 uM after 24 hrs by propidium iodide staining-based flow cytometry (reference value: 39.20%); type: functional; conditions: PC-3; in short: as §2
[21] = Cell cycle arrest in human PC3 cells assessed as accumulation at G2/M phase at 10 uM after 24 hrs by propidium iodide staining-based flow cytometry (reference value: 33.04%); type: functional; conditions: PC-3; in short: as §2

- Kb [3]: 0.141 µM
SMILES: COc1ccccc1N1CCN(CCCNC(=O)c2cc3ccccc3n2Cc2ccccc2)CC1
- Activity (PC-3 [1]): 9.2%
- Activity [2]: 15.2%
- Activity [4]: 20.9%
- Activity [5]: Dose-dependent effect
- Activity [6]: 70.6%
- Activity [7]: 14.5%
- Activity (PC-3 [8]): 44.9%
- Activity (PC-3 [9]): inactive
- Activity (PC-3 [10]): 32.6%
- Activity [11]: 16.2%
- Activity [12]: Dose-dependent effect
- IC50 [13]: 15.7 µM
- Ratio (Rattus norvegicus [14]): 19.1
- Activity (PC-3 [15]): 51.1%
- Activity (PC-3 [16]): 3.5%
- Activity [17]: Dose-dependent effect
- Activity (PC-3 [18]): 20.2%
- Ratio (Rattus norvegicus [19]): 2.6
- Activity [20]: 58.5%
- Activity [21]: 26.5%
